Results taken from ChEMBL document CHEMBL2390901, “Synthesis and biological evaluation of N-(4-hydroxy-3-mercaptonaphthalen-1-yl)amides as inhibitors of angiogenesis and tumor growth” (Eur J Med Chem, 2013).
Activity calls are given as the source filed them. No cut-off for these calls is given here.

The compounds below were run against Platelet-derived growth factor receptor beta (Homo sapiens) (UniProt P09619) (assay: Inhibition of PDGFR-beta (unknown origin) at 10 uM after 30 mins by fluorescence assay). Conditions: not given.
Sequence of Platelet-derived growth factor receptor beta (Homo sapiens) (P09619 whole entry): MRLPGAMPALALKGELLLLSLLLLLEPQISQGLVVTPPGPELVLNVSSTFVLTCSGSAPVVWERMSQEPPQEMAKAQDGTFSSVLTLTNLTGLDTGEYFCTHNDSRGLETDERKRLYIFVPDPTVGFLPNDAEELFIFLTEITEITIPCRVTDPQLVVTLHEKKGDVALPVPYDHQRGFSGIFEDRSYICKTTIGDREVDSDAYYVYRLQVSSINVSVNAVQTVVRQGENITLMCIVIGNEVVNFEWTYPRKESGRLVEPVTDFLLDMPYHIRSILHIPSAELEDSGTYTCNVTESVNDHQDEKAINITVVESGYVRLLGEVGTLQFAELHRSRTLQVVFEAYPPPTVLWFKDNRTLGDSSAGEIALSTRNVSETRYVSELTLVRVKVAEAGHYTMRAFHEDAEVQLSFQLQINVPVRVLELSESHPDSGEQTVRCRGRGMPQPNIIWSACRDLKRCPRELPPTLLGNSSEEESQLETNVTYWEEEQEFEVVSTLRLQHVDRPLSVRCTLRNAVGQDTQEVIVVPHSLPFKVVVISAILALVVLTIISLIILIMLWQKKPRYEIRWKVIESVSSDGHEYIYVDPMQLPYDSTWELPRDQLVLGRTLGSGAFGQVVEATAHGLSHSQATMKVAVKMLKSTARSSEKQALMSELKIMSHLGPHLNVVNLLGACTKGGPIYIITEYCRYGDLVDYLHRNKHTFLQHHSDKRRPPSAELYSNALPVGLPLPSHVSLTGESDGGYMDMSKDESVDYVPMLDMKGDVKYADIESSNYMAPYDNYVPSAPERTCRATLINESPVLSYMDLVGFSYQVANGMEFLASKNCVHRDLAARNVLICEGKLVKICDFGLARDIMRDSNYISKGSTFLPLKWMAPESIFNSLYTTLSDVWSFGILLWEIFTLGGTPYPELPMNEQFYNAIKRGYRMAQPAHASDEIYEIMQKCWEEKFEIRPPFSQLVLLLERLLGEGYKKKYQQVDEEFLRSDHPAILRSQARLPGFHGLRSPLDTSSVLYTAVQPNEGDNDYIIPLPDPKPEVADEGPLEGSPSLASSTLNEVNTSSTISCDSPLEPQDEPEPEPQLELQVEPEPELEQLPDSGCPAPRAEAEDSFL

Compound | inhibition [%]
O=C(Nc1cc(Sc2ncn[nH]2)c(O)c2ccccc12)c1ccccc1[N+](=O)[O-] | 37.9

Each compound was assayed on HCT-116 (assay: Antiproliferative activity against human HCT116 cells after 48 hrs by MTT assay). Conditions: HCT-116, 48 h.
Type: functional, cell-based
Outline: (§1)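 Cells kept in RPMI 1640 with 10 % FBS at 37 °C, 5 % CO2. Seeded 5,000/well, allowed 4 h, then exposed to serial dilutions for 48 h. MTT added for the last 4 h; formazan dissolved in DMSO, absorbance at 570 nm.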

Compound | IC50 [µM]
O=C(Nc1cc(Sc2ncn[nH]2)c(O)c2ccccc12)c1ccc([N+](=O)[O-])cc1 | > 100
O=C(Nc1cc(Sc2ncnc3nc[nH]c23)c(O)c2ccccc12)c1ccc(Cl)cc1 | > 100
Cc1nnc(Sc2cc(NC(=O)c3ccc(Cl)cc3)c3ccccc3c2O)s1 | > 100
COc1ccc(C(=O)Nc2cc(Sc3ncn[nH]3)c(O)c3ccccc23)cc1 | > 100
Cn1nnnc1Sc1cc(NC(=O)c2ccc(Cl)cc2)c2ccccc2c1O | > 100
Cc1cccc(C(=O)Nc2cc(Sc3ncn[nH]3)c(O)c3ccccc23)c1 | > 100
COc1ccc(/C=C/C(=O)Nc2cc(Sc3ncn[nH]3)c(O)c3ccccc23)cc1OC | > 100
O=C(Nc1cc(Sc2ncn[nH]2)c(O)c2ccccc12)c1ccc2ccccc2c1 | > 100
O=C(/C=C/c1ccc([N+](=O)[O-])cc1)Nc1cc(Sc2ncn[nH]2)c(O)c2ccccc12 | > 100
O=C(Nc1cc(Sc2ncn[nH]2)c(O)c2ccccc12)c1ccccc1[N+](=O)[O-] | 10.2

These compounds were tested on MDA-MB-231 (assay: Antiproliferative activity against human MDA-MB-231 cells after 48 hrs by MTT assay). Conditions: MDA-MB-231, 48 h.
Type: functional, cell-based
Outline: as §1

Compound | IC50 [µM]
O=C(Nc1cc(Sc2ncn[nH]2)c(O)c2ccccc12)c1ccc([N+](=O)[O-])cc1 | > 100
O=C(Nc1cc(Sc2ncnc3nc[nH]c23)c(O)c2ccccc12)c1ccc(Cl)cc1 | 23
Cc1nnc(Sc2cc(NC(=O)c3ccc(Cl)cc3)c3ccccc3c2O)s1 | > 100
COc1ccc(C(=O)Nc2cc(Sc3ncn[nH]3)c(O)c3ccccc23)cc1 | > 100
Cn1nnnc1Sc1cc(NC(=O)c2ccc(Cl)cc2)c2ccccc2c1O | > 100
Cc1cccc(C(=O)Nc2cc(Sc3ncn[nH]3)c(O)c3ccccc23)c1 | > 100
COc1ccc(/C=C/C(=O)Nc2cc(Sc3ncn[nH]3)c(O)c3ccccc23)cc1OC | 52.5
O=C(Nc1cc(Sc2ncn[nH]2)c(O)c2ccccc12)c1ccc2ccccc2c1 | 45.1
O=C(/C=C/c1ccc([N+](=O)[O-])cc1)Nc1cc(Sc2ncn[nH]2)c(O)c2ccccc12 | > 100
O=C(Nc1cc(Sc2ncn[nH]2)c(O)c2ccccc12)c1ccccc1[N+](=O)[O-] | 21.4

These compounds were tested against Vascular endothelial growth factor receptor 2 (Homo sapiens) (UniProt P35968) (assay: Inhibition of VEGFR2 (unknown origin) at 10 uM after 30 mins by fluorescence assay). Conditions: not given.
Sequence of Vascular endothelial growth factor receptor 2 (Homo sapiens) (P35968 whole entry): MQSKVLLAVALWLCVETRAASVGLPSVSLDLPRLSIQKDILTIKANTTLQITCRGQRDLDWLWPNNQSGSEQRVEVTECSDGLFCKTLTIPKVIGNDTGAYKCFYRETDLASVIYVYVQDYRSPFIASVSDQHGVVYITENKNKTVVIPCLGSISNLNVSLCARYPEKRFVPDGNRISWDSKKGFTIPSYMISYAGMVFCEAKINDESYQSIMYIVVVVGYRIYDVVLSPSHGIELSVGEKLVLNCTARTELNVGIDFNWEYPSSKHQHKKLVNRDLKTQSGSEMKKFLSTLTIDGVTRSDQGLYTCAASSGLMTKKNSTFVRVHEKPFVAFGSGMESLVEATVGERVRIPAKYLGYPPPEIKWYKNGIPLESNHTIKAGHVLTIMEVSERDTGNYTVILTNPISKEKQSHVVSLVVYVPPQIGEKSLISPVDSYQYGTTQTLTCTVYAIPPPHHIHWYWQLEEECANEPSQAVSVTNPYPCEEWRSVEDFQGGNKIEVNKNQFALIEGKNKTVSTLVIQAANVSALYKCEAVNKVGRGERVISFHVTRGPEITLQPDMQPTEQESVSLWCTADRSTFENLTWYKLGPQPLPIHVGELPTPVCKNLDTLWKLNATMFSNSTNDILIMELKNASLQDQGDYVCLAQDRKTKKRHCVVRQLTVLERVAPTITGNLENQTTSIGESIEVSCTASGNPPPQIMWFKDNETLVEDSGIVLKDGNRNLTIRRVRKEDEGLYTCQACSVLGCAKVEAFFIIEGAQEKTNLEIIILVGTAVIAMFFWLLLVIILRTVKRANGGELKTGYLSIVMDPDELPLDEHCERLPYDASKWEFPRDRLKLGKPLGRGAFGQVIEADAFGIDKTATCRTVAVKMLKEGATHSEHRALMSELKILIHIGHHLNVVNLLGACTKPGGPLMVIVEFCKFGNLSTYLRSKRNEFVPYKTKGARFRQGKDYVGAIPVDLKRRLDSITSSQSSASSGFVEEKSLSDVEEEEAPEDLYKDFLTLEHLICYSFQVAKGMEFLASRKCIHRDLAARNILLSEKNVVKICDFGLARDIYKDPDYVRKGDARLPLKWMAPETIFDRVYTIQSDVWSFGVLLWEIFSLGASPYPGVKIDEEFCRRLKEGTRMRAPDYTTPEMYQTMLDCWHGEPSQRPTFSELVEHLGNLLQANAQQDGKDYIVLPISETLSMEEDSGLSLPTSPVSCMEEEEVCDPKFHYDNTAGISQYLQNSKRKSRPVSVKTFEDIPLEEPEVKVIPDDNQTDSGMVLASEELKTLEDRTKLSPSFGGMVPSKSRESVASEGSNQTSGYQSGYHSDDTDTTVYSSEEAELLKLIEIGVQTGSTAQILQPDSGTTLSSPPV

Compound | inhibition [%]
O=C(Nc1cc(Sc2ncn[nH]2)c(O)c2ccccc12)c1ccccc1[N+](=O)[O-] | 65.2

These compounds were tested on HUVEC (assay: Antiangiogenic activity in HUVEC assessed as inhibition of tube formation at 50 uM after 6 hrs by matrigel assay). Conditions: Homo sapiens.
Type: functional
Outline: (§2)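 HUVECs seeded at 40,000 cells/well on Matrigel (gelled 30 min, 37 °C) in M199 with 5 % FBS plus compound or vehicle (0.5 % DMSO); 6 h at 37 °C, 5 % CO2. Tubes photographed by phase-contrast (×200); tube area measured as pixels and compared with vehicle. Mean ± SD of three independent experiments.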

Compound | inhibition at 50 µM [%]
O=C(Nc1cc(Sc2ncn[nH]2)c(O)c2ccccc12)c1ccc([N+](=O)[O-])cc1 | > 80
Cc1nnc(Sc2cc(NC(=O)c3ccc(Cl)cc3)c3ccccc3c2O)s1 | > 80
O=C(Nc1cc(Sc2ncn[nH]2)c(O)c2ccccc12)c1ccccc1[N+](=O)[O-] | > 80

The compounds below were run on K562 (assay: Antiproliferative activity against human K562 cells after 48 hrs by MTT assay). Conditions: K562, 48 h.
Type: functional, cell-based
Outline: as §1

Compound | IC50 [µM]
O=C(Nc1cc(Sc2ncnc3nc[nH]c23)c(O)c2ccccc12)c1ccc(Cl)cc1 | 16.9
O=C(Nc1cc(Sc2ncn[nH]2)c(O)c2ccccc12)c1ccccc1[N+](=O)[O-] | 10.8

The compounds below were run on Aorta (assay: Antiangiogenic activity in Sprague-Dawley rat aortic rings assessed as inhibition of microvessel outgrowth at 1 uM after 6 days by matrigel assay). Conditions: 144 h.
Type: functional
Outline: (§3)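 Aortas from 8–10-week-old male Sprague Dawley rats cleaned of fibroadipose tissue, cut into 1-mm rings, embedded between two Matrigel layers. Compound or vehicle (0.5 % DMSO) added every other day for 6 days; imaged day 7 (×200). Sprouting area quantified as pixels versus vehicle; mean ± SD, three independent experiments.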

Compound | inhibition at 1 µM [%]
O=C(Nc1cc(Sc2ncnc3nc[nH]c23)c(O)c2ccccc12)c1ccc(Cl)cc1 | > 70
Cc1nnc(Sc2cc(NC(=O)c3ccc(Cl)cc3)c3ccccc3c2O)s1 | 18
O=C(Nc1cc(Sc2ncn[nH]2)c(O)c2ccccc12)c1ccccc1[N+](=O)[O-] | 91

The compounds below were run on MCF7 (assay: Antiproliferative activity against human MCF7 cells after 48 hrs by MTT assay). Conditions: MCF7, 48 h.
Type: functional, cell-based
Outline: as §1

Compound | IC50 [µM]
O=C(Nc1cc(Sc2ncnc3nc[nH]c23)c(O)c2ccccc12)c1ccc(Cl)cc1 | 14.4
O=C(Nc1cc(Sc2ncn[nH]2)c(O)c2ccccc12)c1ccccc1[N+](=O)[O-] | 2.81

Each compound was assayed on A549 (assay: Antiproliferative activity against human A549 cells after 48 hrs by MTT assay). Conditions: A549, 48 h.
Type: functional, cell-based
Outline: as §1

Compound | IC50 [µM]
O=C(Nc1cc(Sc2ncnc3nc[nH]c23)c(O)c2ccccc12)c1ccc(Cl)cc1 | 38.4
O=C(Nc1cc(Sc2ncn[nH]2)c(O)c2ccccc12)c1ccccc1[N+](=O)[O-] | 40.5

Each compound was assayed on HUVEC (assay: Antiangiogenic activity in HUVEC assessed as inhibition of tube formation at 10 uM after 6 hrs by matrigel assay). Conditions: Homo sapiens.
Type: functional
Outline: as §2

Compound | inhibition at 10 µM [%]
Cc1nnc(Sc2cc(NC(=O)c3ccc(Cl)cc3)c3ccccc3c2O)s1 | 81
O=C(Nc1cc(Sc2ncn[nH]2)c(O)c2ccccc12)c1ccccc1[N+](=O)[O-] | 83

The compounds below were run against ALK tyrosine kinase receptor (Homo sapiens) (UniProt Q9UM73) (assay: Inhibition of ALK (unknown origin) at 10 uM after 30 mins by fluorescence assay). Conditions: not given.
Outline: (§4)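 Single 10 μM test. Enzyme preincubated with compound in Hepes/Tris pH 7.4, EGTA/Tris, MgCl2, DTT, 0.008 % Tween 20. Substrate peptide and ATP added; 30 min at room temperature. Stopped with EDTA; europium-labelled anti-phospho PT66 antibody added, TR-FRET read after 60 min. Percent inhibition versus control enzyme activity; no-enzyme basal control; duplicate.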

Sequence of ALK tyrosine kinase receptor (Homo sapiens) (Q9UM73 19-1620 limits assumed): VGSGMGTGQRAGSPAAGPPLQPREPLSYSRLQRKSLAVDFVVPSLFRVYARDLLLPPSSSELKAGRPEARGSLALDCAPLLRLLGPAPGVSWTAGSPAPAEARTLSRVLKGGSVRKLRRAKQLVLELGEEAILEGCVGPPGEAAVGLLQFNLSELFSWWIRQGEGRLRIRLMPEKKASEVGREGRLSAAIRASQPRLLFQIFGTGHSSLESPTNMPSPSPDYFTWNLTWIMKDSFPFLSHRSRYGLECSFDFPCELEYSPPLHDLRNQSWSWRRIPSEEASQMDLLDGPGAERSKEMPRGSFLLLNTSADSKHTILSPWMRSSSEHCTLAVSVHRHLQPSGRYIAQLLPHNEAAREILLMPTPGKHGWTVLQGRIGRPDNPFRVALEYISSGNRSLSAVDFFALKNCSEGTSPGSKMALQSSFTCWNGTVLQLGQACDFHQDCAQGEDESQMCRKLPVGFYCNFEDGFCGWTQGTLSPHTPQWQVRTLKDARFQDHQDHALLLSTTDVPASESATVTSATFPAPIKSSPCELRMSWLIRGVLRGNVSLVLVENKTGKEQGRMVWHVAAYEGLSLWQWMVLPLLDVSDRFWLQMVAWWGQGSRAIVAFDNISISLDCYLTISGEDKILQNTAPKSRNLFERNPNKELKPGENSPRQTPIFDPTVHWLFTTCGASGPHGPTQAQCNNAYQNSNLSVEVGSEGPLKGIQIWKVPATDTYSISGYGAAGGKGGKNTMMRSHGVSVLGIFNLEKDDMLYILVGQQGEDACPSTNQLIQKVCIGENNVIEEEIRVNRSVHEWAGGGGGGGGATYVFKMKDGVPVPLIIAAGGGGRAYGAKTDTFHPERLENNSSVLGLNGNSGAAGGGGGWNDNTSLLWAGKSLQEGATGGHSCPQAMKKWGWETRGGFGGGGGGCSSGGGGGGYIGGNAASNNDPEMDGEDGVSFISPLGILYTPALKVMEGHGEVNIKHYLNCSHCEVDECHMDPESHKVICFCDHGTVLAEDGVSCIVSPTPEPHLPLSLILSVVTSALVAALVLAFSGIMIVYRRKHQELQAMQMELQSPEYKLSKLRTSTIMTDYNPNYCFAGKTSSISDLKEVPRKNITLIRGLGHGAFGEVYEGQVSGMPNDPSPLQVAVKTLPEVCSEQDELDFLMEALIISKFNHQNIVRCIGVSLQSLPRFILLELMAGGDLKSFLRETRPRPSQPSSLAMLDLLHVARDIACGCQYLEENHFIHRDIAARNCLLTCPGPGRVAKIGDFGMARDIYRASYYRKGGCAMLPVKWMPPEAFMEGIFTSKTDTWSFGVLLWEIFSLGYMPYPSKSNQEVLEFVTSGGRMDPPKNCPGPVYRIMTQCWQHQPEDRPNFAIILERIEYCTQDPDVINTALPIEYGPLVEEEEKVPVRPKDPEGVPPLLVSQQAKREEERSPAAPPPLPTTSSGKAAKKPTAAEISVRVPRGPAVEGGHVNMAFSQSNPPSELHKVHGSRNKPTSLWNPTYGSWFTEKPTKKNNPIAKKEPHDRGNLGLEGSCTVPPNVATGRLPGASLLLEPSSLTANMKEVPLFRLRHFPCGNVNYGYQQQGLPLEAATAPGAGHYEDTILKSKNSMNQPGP

Compound | inhibition
O=C(Nc1cc(Sc2ncn[nH]2)c(O)c2ccccc12)c1ccc([N+](=O)[O-])cc1 | 3.37%
O=C(Nc1cc(Sc2ncnc3nc[nH]c23)c(O)c2ccccc12)c1ccc(Cl)cc1 | inactive
Cc1nnc(Sc2cc(NC(=O)c3ccc(Cl)cc3)c3ccccc3c2O)s1 | 9.25%
COc1ccc(C(=O)Nc2cc(Sc3ncn[nH]3)c(O)c3ccccc23)cc1 | inactive
Cn1nnnc1Sc1cc(NC(=O)c2ccc(Cl)cc2)c2ccccc2c1O | inactive
Cc1cccc(C(=O)Nc2cc(Sc3ncn[nH]3)c(O)c3ccccc23)c1 | inactive
COc1ccc(/C=C/C(=O)Nc2cc(Sc3ncn[nH]3)c(O)c3ccccc23)cc1OC | 14.9%
O=C(Nc1cc(Sc2ncn[nH]2)c(O)c2ccccc12)c1ccc2ccccc2c1 | inactive
O=C(/C=C/c1ccc([N+](=O)[O-])cc1)Nc1cc(Sc2ncn[nH]2)c(O)c2ccccc12 | inactive
O=C(Nc1cc(Sc2ncn[nH]2)c(O)c2ccccc12)c1ccccc1[N+](=O)[O-] | 56.8%

These compounds were tested against RAC-alpha serine/threonine-protein kinase (Homo sapiens) (UniProt P31749) (assay: Inhibition of AKT1 (unknown origin) at 10 uM after 30 mins by fluorescence assay). Conditions: not given.
Outline: as §4

Sequence of RAC-alpha serine/threonine-protein kinase (Homo sapiens) (P31749 whole entry): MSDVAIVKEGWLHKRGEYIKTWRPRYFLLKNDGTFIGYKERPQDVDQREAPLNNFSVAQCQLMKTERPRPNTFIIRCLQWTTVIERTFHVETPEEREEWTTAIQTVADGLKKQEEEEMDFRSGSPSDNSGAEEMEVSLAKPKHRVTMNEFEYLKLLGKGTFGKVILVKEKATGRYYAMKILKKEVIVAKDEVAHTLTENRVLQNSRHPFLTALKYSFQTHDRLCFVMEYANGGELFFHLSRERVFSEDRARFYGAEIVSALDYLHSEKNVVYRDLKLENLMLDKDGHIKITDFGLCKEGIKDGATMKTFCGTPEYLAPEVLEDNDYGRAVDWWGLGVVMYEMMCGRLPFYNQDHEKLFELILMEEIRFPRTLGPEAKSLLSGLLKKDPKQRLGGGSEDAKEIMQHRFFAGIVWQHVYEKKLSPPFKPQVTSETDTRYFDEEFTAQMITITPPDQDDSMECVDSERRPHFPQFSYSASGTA

Compound | inhibition [%]
O=C(Nc1cc(Sc2ncn[nH]2)c(O)c2ccccc12)c1ccc([N+](=O)[O-])cc1 | 37.3
O=C(Nc1cc(Sc2ncnc3nc[nH]c23)c(O)c2ccccc12)c1ccc(Cl)cc1 | 21.7
Cc1nnc(Sc2cc(NC(=O)c3ccc(Cl)cc3)c3ccccc3c2O)s1 | 8.48
COc1ccc(C(=O)Nc2cc(Sc3ncn[nH]3)c(O)c3ccccc23)cc1 | 30.8
Cn1nnnc1Sc1cc(NC(=O)c2ccc(Cl)cc2)c2ccccc2c1O | 13.1
Cc1cccc(C(=O)Nc2cc(Sc3ncn[nH]3)c(O)c3ccccc23)c1 | 20.2
COc1ccc(/C=C/C(=O)Nc2cc(Sc3ncn[nH]3)c(O)c3ccccc23)cc1OC | 31.6
O=C(Nc1cc(Sc2ncn[nH]2)c(O)c2ccccc12)c1ccc2ccccc2c1 | 41.6
O=C(/C=C/c1ccc([N+](=O)[O-])cc1)Nc1cc(Sc2ncn[nH]2)c(O)c2ccccc12 | 40.6
O=C(Nc1cc(Sc2ncn[nH]2)c(O)c2ccccc12)c1ccccc1[N+](=O)[O-] | 85.8

What follows are compounds tested on Aorta (assay: Antiangiogenic activity in Sprague-Dawley rat aortic rings assessed as reduction of microvessel outgrowth after 6 days by matrigel assay). Conditions: not given.
Type: functional, tissue-based
Outline: as §3

Compound | Activity
O=C(Nc1cc(Sc2ncnc3nc[nH]c23)c(O)c2ccccc12)c1ccc(Cl)cc1 | Dose-dependent effect
Cc1nnc(Sc2cc(NC(=O)c3ccc(Cl)cc3)c3ccccc3c2O)s1 | Dose-dependent effect
O=C(Nc1cc(Sc2ncn[nH]2)c(O)c2ccccc12)c1ccccc1[N+](=O)[O-] | Dose-dependent effect

Each compound was assayed on HUVEC (assay: Antiproliferative activity against human HUVEC cells after 48 hrs by MTT assay). Conditions: not given.
Type: functional, cell-based
Outline: as §1

Compound | IC50 [µM]
O=C(Nc1cc(Sc2ncnc3nc[nH]c23)c(O)c2ccccc12)c1ccc(Cl)cc1 | 7.53
O=C(Nc1cc(Sc2ncn[nH]2)c(O)c2ccccc12)c1ccccc1[N+](=O)[O-] | 5.34

Each compound was assayed on Aorta (assay: Antiangiogenic activity in Sprague-Dawley rat aortic rings assessed as inhibition of microvessel outgrowth at 50 uM after 6 days by matrigel assay). Conditions: not given.
Type: functional
Outline: as §3

Compound | inhibition
O=C(Nc1cc(Sc2ncn[nH]2)c(O)c2ccccc12)c1ccc([N+](=O)[O-])cc1 | Active
COc1ccc(C(=O)Nc2cc(Sc3ncn[nH]3)c(O)c3ccccc23)cc1 | Active
Cn1nnnc1Sc1cc(NC(=O)c2ccc(Cl)cc2)c2ccccc2c1O | Active
Cc1cccc(C(=O)Nc2cc(Sc3ncn[nH]3)c(O)c3ccccc23)c1 | Active
COc1ccc(/C=C/C(=O)Nc2cc(Sc3ncn[nH]3)c(O)c3ccccc23)cc1OC | Active
O=C(Nc1cc(Sc2ncn[nH]2)c(O)c2ccccc12)c1ccc2ccccc2c1 | Active
O=C(/C=C/c1ccc([N+](=O)[O-])cc1)Nc1cc(Sc2ncn[nH]2)c(O)c2ccccc12 | Active

Same assay, conditions: 144 h

Compound | inhibition at 50 µM [%]
O=C(Nc1cc(Sc2ncnc3nc[nH]c23)c(O)c2ccccc12)c1ccc(Cl)cc1 | 92
Cc1nnc(Sc2cc(NC(=O)c3ccc(Cl)cc3)c3ccccc3c2O)s1 | 91
O=C(Nc1cc(Sc2ncn[nH]2)c(O)c2ccccc12)c1ccccc1[N+](=O)[O-] | 95

What follows are compounds tested on PC-3 (assay: Antiproliferative activity against human PC3 cells after 48 hrs by MTT assay). Conditions: PC-3, 48 h.
Type: functional, cell-based
Outline: as §1

Compound | IC50 [µM]
O=C(Nc1cc(Sc2ncn[nH]2)c(O)c2ccccc12)c1ccc([N+](=O)[O-])cc1 | 53.5
O=C(Nc1cc(Sc2ncnc3nc[nH]c23)c(O)c2ccccc12)c1ccc(Cl)cc1 | 66.4
Cc1nnc(Sc2cc(NC(=O)c3ccc(Cl)cc3)c3ccccc3c2O)s1 | 49.5
COc1ccc(C(=O)Nc2cc(Sc3ncn[nH]3)c(O)c3ccccc23)cc1 | > 100
Cn1nnnc1Sc1cc(NC(=O)c2ccc(Cl)cc2)c2ccccc2c1O | > 100
Cc1cccc(C(=O)Nc2cc(Sc3ncn[nH]3)c(O)c3ccccc23)c1 | 59.5
COc1ccc(/C=C/C(=O)Nc2cc(Sc3ncn[nH]3)c(O)c3ccccc23)cc1OC | > 100
O=C(Nc1cc(Sc2ncn[nH]2)c(O)c2ccccc12)c1ccc2ccccc2c1 | > 100
O=C(/C=C/c1ccc([N+](=O)[O-])cc1)Nc1cc(Sc2ncn[nH]2)c(O)c2ccccc12 | > 100
O=C(Nc1cc(Sc2ncn[nH]2)c(O)c2ccccc12)c1ccccc1[N+](=O)[O-] | 52.5

Each compound was assayed on Aorta (assay: Antiangiogenic activity in Sprague-Dawley rat aortic rings assessed as inhibition of microvessel outgrowth at 10 uM after 6 days by matrigel assay). Conditions: 144 h.
Type: functional
Outline: as §3

Compound | inhibition at 10 µM [%]
Cc1nnc(Sc2cc(NC(=O)c3ccc(Cl)cc3)c3ccccc3c2O)s1 | 23
